Columns and labels:
Format in all cases: functional
OVCAR-8 = assay: Growth inhibition of human OVCAR8 cells after 48 hrs by sulforhodamine B assay; conditions: OVCAR-8, 48 h
In short: (§1)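 NCI 60-human-tumor-cell-line panel, with compounds tested over a 5-log dose range. Values are taken from dose-response curves as log10 molar concentrations: GI50 is 50% net growth inhibition, TGI is total growth inhibition, and LC50 is 50% net cell death.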

[1] = Growth inhibition of human […] cells after 48 hrs by sulforhodamine B assay; in short: as §1
CAKI-1 = assay: Growth inhibition of human Caki1 cells after 48 hrs by sulforhodamine B assay; conditions: CAKI-1, 48 h; in short: as §1
HL-60(TB) = assay: Growth inhibition of human HL-60(TB) cells after 48 hrs by sulforhodamine B assay; conditions: HL-60, 48 h
In short: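 Tested only on compounds active in a three-line prescreen, in the NCI 60-human-tumour-cell-line panel over a 5-log dose range. Values come from dose–response curves as log10 molar GI50, the concentration inhibiting 50% net cell growth. Log10 TGI (total growth inhibition) and log10 LC50 (50% net cell death) were derived too. Mean graph midpoints include insensitive lines at the highest concentration tested.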

A549 = assay: Growth inhibition of human A549 cells after 48 hrs by sulforhodamine B assay; conditions: A549, 48 h; in short: as §1
OVCAR-5 = assay: Growth inhibition of human OVCAR5 cells after 48 hrs by sulforhodamine B assay; conditions: OVCAR-5, 48 h; in short: as §1
TK-10 = assay: Growth inhibition of human TK10 cells after 48 hrs by sulforhodamine B assay; conditions: TK-10, 48 h
In short: (§2)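 Run in the NCI 60-human-tumour-cell-line panel, tested over a 5-log dose range. Dose–response curves gave three values per cell line, each as a log10 molar concentration: GI50 (50% inhibition of net cell growth), TGI (total inhibition of net growth) and LC50 (50% net cell death). The mean graph midpoint is the arithmetic mean over all lines, with insensitive lines entered at the highest concentration tested.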

MDA-MB-435 = assay: Growth inhibition of human MDA-MB-435 cells after 48 hrs by sulforhodamine B assay; conditions: MDA-MB-435, 48 h; in short: as §1
NCI-H23 = assay: Growth inhibition of human NCI-H23 cells after 48 hrs by sulforhodamine B assay; conditions: NCI-H23, 48 h; in short: as §1
SW-620 = assay: Growth inhibition of human SW620 cells after 48 hrs by sulforhodamine B assay; conditions: SW-620, 48 h; in short: as §2
NCI/ADR-RES = assay: Growth inhibition of human NCI/ADR-RES cells after 48 hrs by sulforhodamine B assay; in short: as §1
OVCAR-3 = assay: Growth inhibition of human OVCAR-3 cells after 48 hrs by sulforhodamine B assay; conditions: OVCAR-3, 48 h; in short: as §1
NCI-H522 = assay: Growth inhibition of human NCI-H522 cells after 48 hrs by sulforhodamine B assay; conditions: NCI-H522, 48 h; in short: as §1
OVCAR-4 = assay: Growth inhibition of human OVCAR4 cells after 48 hrs by sulforhodamine B assay; conditions: OVCAR-4, 48 h; in short: as §1
SNB-19 = assay: Growth inhibition of human SNB19 cells after 48 hrs by sulforhodamine B assay; conditions: SNB-19, 48 h; in short: as §2
SK-OV-3 = assay: Growth inhibition of human SKOV3 cells after 48 hrs by sulforhodamine B assay; conditions: SK-OV-3, 48 h; in short: as §1
NCI-H322M = assay: Growth inhibition of human NCI-H322M cells after 48 hrs by sulforhodamine B assay; in short: as §1
COLO 205 = assay: Growth inhibition of human COLO205 cells after 48 hrs by sulforhodamine B assay; conditions: COLO 205, 48 h; in short: as §1
U-251 = assay: Growth inhibition of human U251 cells after 48 hrs by sulforhodamine B assay; conditions: U-251, 48 h; in short: as §2
786-0 = assay: Growth inhibition of human 786-0 cells after 48 hrs by sulforhodamine B assay; conditions: 786-0, 48 h; in short: as §1
SF-295 = assay: Growth inhibition of human SF295 cells after 48 hrs by sulforhodamine B assay; conditions: SF-295, 48 h; in short: as §1
K562 = assay: Growth inhibition of human K562 cells after 48 hrs by sulforhodamine B assay; conditions: K562, 48 h; in short: as §1
UO-31 = assay: Growth inhibition of human UO31 cells after 48 hrs by sulforhodamine B assay; conditions: UO-31, 48 h; in short: as §2
M14 = assay: Growth inhibition of human M14 cells after 48 hrs by sulforhodamine B assay; conditions: M14, 48 h; in short: as §1
UACC-257 = assay: Growth inhibition of human UACC257 cells after 48 hrs by sulforhodamine B assay; conditions: UACC-257, 48 h; in short: as §2
MDA-MB-231 = assay: Growth inhibition of human MDA-MB-231 cells after 48 hrs by sulforhodamine B assay; conditions: MDA-MB-231, 48 h; in short: as §1
HOP-62 = assay: Growth inhibition of human HOP62 cells after 48 hrs by sulforhodamine B assay; conditions: HOP-62, 48 h; in short: as §1
HCT-116 = assay: Growth inhibition of human HCT116 cells after 48 hrs by sulforhodamine B assay; conditions: HCT-116, 48 h; in short: as §1
[2] = read-out: pLC50 (the source's name) (converted)

COc1ccc(Sc2nc3cc(N)cc(N)c3nc2-c2ccccc2)cc1
4.27 µM: GI50 (HL-60(TB))
3.24 µM: GI50 (NCI-H522)
85.1 µM: TGI ([1]; read-out: pTGI (converted))
72.4 µM: CC50 (TK-10; [2])
35.5 µM: GI50 (NCI-H322M)
> 100 µM: GI50 (OVCAR-8) | CC50 (OVCAR-8; [2]) | TGI (OVCAR-8; read-out: pTGI (converted)) | LC50 [1] | CC50 (CAKI-1; [2]) | LC50 (HL-60(TB)) | TGI (HL-60(TB); read-out: pTGI (converted)) | LC50 (A549) | TGI (A549; read-out: pTGI (converted)) | GI50 (OVCAR-5) | CC50 (OVCAR-5; [2]) | TGI (OVCAR-5; read-out: pTGI (converted)) | GI50 (MDA-MB-435) | CC50 (MDA-MB-435; [2]) | TGI (MDA-MB-435; read-out: pTGI (converted)) | GI50 (NCI-H23) | LC50 (50% net cell kill concentration) (NCI-H23) | TGI (NCI-H23; read-out: pTGI (converted)) | CC50 (SW-620; [2]) | TGI (SW-620; read-out: pTGI (converted)) | GI50 (NCI/ADR-RES) | CC50 (NCI/ADR-RES; [2]) | TGI (NCI/ADR-RES; read-out: pTGI (converted)) | CC50 (OVCAR-3; [2]) | TGI (OVCAR-3; read-out: pTGI (converted)) | LC50 (NCI-H522) | TGI (NCI-H522; read-out: pTGI (converted)) | CC50 (OVCAR-4; [2]) | TGI (OVCAR-4; read-out: pTGI (converted)) | GI50 (SNB-19) | LC50 (SNB-19) | TGI (SNB-19; read-out: pTGI (converted)) | CC50 (SK-OV-3; [2]) | TGI (SK-OV-3; read-out: pTGI (converted)) | LC50 (NCI-H322M) | TGI (NCI-H322M; read-out: pTGI (converted)) | LC50 (50% net cell kill) (COLO 205) | TGI (COLO 205; read-out: pTGI (converted)) | GI50 (U-251) | LC50 (50% net cell kill) (U-251) | TGI (U-251; read-out: pTGI (converted)) | GI50 (SF-295) | LC50 (50% net cell kill) (SF-295) | TGI (SF-295; read-out: pTGI (converted)) | LC50 (K562) | TGI (K562; read-out: pTGI (converted)) | CC50 (UO-31; [2]) | TGI (UO-31; read-out: pTGI (converted)) | GI50 (M14) | CC50 (M14; [2]) | TGI (M14; read-out: pTGI (converted)) | CC50 (UACC-257; [2]) | TGI (UACC-257; read-out: pTGI (converted)) | GI50 (MDA-MB-231) | CC50 (MDA-MB-231; [2]) | TGI (MDA-MB-231; read-out: pTGI (converted)) | GI50 (HOP-62) | LC50 (HOP-62) | TGI (HOP-62; read-out: pTGI (converted)) | LC50 (concentration causing 50% net cell death) (HCT-116) | TGI (HCT-116; read-out: pTGI (converted))
12.9 µM: GI50 (TK-10)
33.1 µM: GI50 (SK-OV-3)
14.8 µM: GI50 (HCT-116)
43.7 µM: GI50 (UACC-257)
19.5 µM: GI50 (COLO 205)
4.17 µM: GI50 (UO-31)
52.5 µM: TGI (CAKI-1; read-out: pTGI (converted))
70.8 µM: CC50 (786-0; [2])
9.77 µM: GI50 (K562)
13.2 µM: GI50 (CAKI-1) | GI50 (786-0)
3.98 µM: GI50 [1]
26.3 µM: GI50 (SW-620)
30.2 µM: TGI (TK-10; read-out: pTGI (converted)) | TGI (786-0; read-out: pTGI (converted))
42.7 µM: GI50 (A549)
